Assays:
Conditions in all cases: in vivo
Homo sapiens [1] = assay: Drug excretion in human with creatinine clearance of 30-49 ml/min assessed as RO4957463 level at 1500 mg, iv administered as single dose after 24 hrs; assay type: ADME, organism-based
Summary of the method: (§1)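 After a single 1,500 mg i.v. infusion over 60 min, urine was collected 0–6, 6–12 and 12–24 h post-dose, with volume and pH recorded. Aliquots were mixed 1:1 with 0.5 M MOPS, protected from light and frozen at −70°C. Parent and metabolite were assayed by a validated method. CLR = Ae24/plasma AUC24. n = 8 per group, mean ± SD.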

Homo sapiens [2] = assay: Dose normalized excretion in human with creatinine clearance of =< 30 ml/min assessed as RO4957463 level at 1500 mg, iv administered as single dose after 24 hrs; assay type: ADME, organism-based; summary of the method: as §1
Homo sapiens [3] = assay: Drug excretion in human with creatinine clearance of 50-79 ml/min assessed as RO4957463 level at 1500 mg, iv administered as single dose after 24 hrs; assay type: ADME, organism-based; summary of the method: as §1
Homo sapiens [4] = assay: Dose normalized excretion in human with creatinine clearance of 30-49 ml/min assessed as RO4957463 level at 1500 mg, iv administered as single dose after 24 hrs; assay type: ADME, organism-based; summary of the method: as §1
Homo sapiens [5] = assay: Renal clearance in human with creatinine clearance of 30-49 ml/min assessed as RO4957463 level at 1500 mg, iv administered as single dose after 24 hrs; assay type: ADME, organism-based, Kidney; summary of the method: as §1
Homo sapiens [6] = assay: Drug excretion in human with creatinine clearance of => 80 ml/min assessed as RO4957463 level at 1500 mg, iv administered as single dose after 24 hrs; assay type: ADME, organism-based; summary of the method: as §1
Homo sapiens [7] = assay: Dose normalized excretion in human with creatinine clearance of 50-79 ml/min assessed as RO4957463 level at 1500 mg, iv administered as single dose after 24 hrs; assay type: ADME, organism-based; summary of the method: as §1
Homo sapiens [8] = assay: Renal clearance in human with creatinine clearance of =< 30 ml/min assessed as RO4957463 level at 1500 mg, iv administered as single dose after 24 hrs; assay type: ADME, organism-based, Kidney
Summary of the method: (§2)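 Single 1,500 mg i.v. infusion over 60 min, with 8 subjects per renal-function group (CL_CR by Cockcroft-Gault at screening). Urine was collected at 0–6, 6–12 and 12–24 h, volume and pH recorded, and aliquots mixed 1:1 with 0.5 M MOPS. Samples were frozen at −70°C, protected from light, and assayed by a validated method. CL_R = A_e24/AUC₂₄.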

Homo sapiens [9] = assay: Renal clearance in human with creatinine clearance of 50-79 ml/min assessed as RO4957463 level at 1500 mg, iv administered as single dose after 24 hrs; assay type: ADME, organism-based, Kidney; summary of the method: as §2
Homo sapiens [10] = assay: Dose normalized excretion in human with creatinine clearance of => 80 ml/min assessed as RO4957463 level at 1500 mg, iv administered as single dose after 24 hrs; assay type: ADME, organism-based; summary of the method: as §1
Homo sapiens [11] = assay: Renal clearance in human with creatinine clearance of => 80 ml/min assessed as RO4957463 level at 1500 mg, iv administered as single dose after 24 hrs; assay type: ADME, organism-based, Kidney; summary of the method: as §2
Homo sapiens [12] = assay: Drug excretion in human with creatinine clearance of =< 30 ml/min assessed as RO4957463 level at 1500 mg, iv administered as single dose after 24 hrs; assay type: ADME, organism-based; summary of the method: as §1

Activity (Homo sapiens [1]): 281 mg
Activity (Homo sapiens [2]): 13.1%
Activity (Homo sapiens [3]): 279 mg
Activity (Homo sapiens [4]): 18.7%
CL_renal (Homo sapiens [5]): 3.91 L/h
Activity (Homo sapiens [6]): 240 mg
Activity (Homo sapiens [7]): 18.6%
CL_renal (Homo sapiens [8]): 1.01 L/h
CL_renal (Homo sapiens [9]): 8.27 L/h
Activity (Homo sapiens [10]): 16%
CL_renal (Homo sapiens [11]): 13.2 L/h
Activity (Homo sapiens [12]): 194 mg
Compound: C[C@@H]1[C@H]([C@H](C(=O)O)[C@@H](C)O)N=C(C(=O)O)[C@H]1S[C@H]1C[C@@H](C(=O)N2CC[C@H](NC(=O)CNC(=N)N)C2)N(C)C1
